Assay results as given in ChEMBL document CHEMBL1146638, “Chemical basis for the biological activity of imexon and related cyanoaziridines” (J Med Chem, 2004).
“And” between values parts separate entries of the source, which are not always exact repeats. Equal values may be shown once.

Tests used:
[1] = tested on: L1210; test: Cytotoxicity against multidrug resistant (MDR) L1210 murine leukemia cells by MTT assay; assay type: functional, cell-based, Mus musculus
Outline: (§1)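 Murine L1210 leukemia cells, drug-sensitive and multidrug-resistant (MDR) sublines, tested in culture. Viability read by MTT assay. Values reported as IC50 in µM.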

[2] = tested on: L1210; test: Cytotoxicity against sensitive L1210 murine leukemia cells by MTT assay; assay type: functional, cell-based, Mus musculus; outline: as §1
[3] = tested on: RPMI-8226; test: Cytotoxicity against sensitive human myeloma 8226/S cells by MTT assay

Compound	IC50 ([1]; Mus musculus, L1210) [µM]	IC50 ([2]; Mus musculus, L1210) [µM]	IC50 ([1]; l1210)	IC50 ([2]; l1210) [µM]	IC50 [3] [µM]
CNC(=O)N1CC1C1=NC(C(=O)O)CS1 (stereo not drawn)	> 500	> 500			
O=C(Nc1ccccc1)N1CC1			5.8 µM and 28.4 µM		
N#CC1CN1C(=O)Nc1ccccc1 (stereo not drawn)			41.2 µM	38.4	
CC(=O)NC(CSCC1NC(=O)NC1=O)C(=O)O (stereo not drawn)	116	73.7			56.3
N#CC1CN1 (stereo not drawn)	> 500	> 500			
NC(=O)N1CC1C1=NC(C(=O)O)CS1 (stereo not drawn)	> 500	> 500			
CNC(=O)N1CC1C#N (stereo not drawn)	36.7	25.1			15.5
O=C(O)C1CSC(C2CN2)=N1 (stereo not drawn)	> 500	> 500			
N#CC1CN1C(N)=O (stereo not drawn)	> 500	> 500			> 500
C[N+](C)(C)C(CSCC(C#N)NC(=O)Nc1ccccc1)C(=O)[O-] (stereo not drawn)	> 500	73.9			44.9
